Ki data for 29 compounds are collected here from ChEMBL document CHEMBL2074537, “Interaction of 31 beta-lactam antibiotics with the H+/peptide symporter PEPT2: analysis of affinity constants and comparison with PEPT1” (Eur J Pharm Biopharm, 2005).

Several values for one entry are separate records, joined by “and”; a condition that tells them apart may be missing. Identical values can stand only once.

For assay [1], the target named is T1, Solute carrier family 15 member 1 (Homo sapiens, UniProt P46059).
T1 sequence (P46059 whole entry): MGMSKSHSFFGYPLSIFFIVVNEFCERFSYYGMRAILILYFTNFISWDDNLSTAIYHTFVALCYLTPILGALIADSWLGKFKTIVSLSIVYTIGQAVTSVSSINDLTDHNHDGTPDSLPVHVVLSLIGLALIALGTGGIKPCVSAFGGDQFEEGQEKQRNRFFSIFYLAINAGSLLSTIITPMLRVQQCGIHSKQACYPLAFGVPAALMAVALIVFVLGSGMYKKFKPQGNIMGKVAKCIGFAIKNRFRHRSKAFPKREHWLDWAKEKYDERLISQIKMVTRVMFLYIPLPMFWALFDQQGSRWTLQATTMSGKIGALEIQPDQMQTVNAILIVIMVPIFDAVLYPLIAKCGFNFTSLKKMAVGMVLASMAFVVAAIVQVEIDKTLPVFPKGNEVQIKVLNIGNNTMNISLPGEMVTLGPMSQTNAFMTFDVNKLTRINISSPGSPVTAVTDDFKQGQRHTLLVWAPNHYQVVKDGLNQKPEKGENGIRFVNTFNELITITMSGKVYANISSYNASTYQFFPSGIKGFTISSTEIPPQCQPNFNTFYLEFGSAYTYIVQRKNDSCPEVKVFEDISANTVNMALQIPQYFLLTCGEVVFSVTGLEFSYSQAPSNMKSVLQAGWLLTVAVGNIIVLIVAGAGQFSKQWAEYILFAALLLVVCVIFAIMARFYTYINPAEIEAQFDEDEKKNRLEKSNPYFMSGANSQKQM
As to the kind of experiment: TP_TRANSPORTER: inhibition of Gly-Sar uptake (pH6.0) in Caco-2 cells. The class given is functional, cell-based.

In assay [2] the target is T2, Solute carrier family 15 member 2 (Rattus norvegicus, UniProt Q63424).
T2 sequence (Q63424 whole entry): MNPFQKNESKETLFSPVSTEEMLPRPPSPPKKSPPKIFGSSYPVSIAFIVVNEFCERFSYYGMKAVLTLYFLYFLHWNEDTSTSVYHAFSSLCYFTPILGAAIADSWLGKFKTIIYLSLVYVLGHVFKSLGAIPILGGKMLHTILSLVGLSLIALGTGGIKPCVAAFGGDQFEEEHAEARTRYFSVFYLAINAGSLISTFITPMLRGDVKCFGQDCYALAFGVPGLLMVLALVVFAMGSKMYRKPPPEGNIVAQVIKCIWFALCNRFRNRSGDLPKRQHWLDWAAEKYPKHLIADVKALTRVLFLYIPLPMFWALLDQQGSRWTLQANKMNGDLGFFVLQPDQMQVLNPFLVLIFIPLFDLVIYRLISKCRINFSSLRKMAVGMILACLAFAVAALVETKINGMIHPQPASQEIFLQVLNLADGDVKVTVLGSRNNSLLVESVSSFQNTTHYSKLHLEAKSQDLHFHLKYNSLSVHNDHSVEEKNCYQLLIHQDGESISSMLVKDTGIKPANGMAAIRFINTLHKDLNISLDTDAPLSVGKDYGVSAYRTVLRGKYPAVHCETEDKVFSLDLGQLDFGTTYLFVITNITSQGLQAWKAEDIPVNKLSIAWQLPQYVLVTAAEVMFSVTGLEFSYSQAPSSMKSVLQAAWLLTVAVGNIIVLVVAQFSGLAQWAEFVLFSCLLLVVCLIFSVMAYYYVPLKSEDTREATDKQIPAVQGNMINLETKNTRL
As to the kind of experiment: TP_TRANSPORTER: inhibition of Gly-Sar uptake (pH6.0) in SKPT cells. It is filed as functional, cell-based. In short, it runs like this: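 Rat SKPT renal proximal tubule cells were seeded and used 4 days later. Cells were given ice-cold washes, lysed and counted by scintillation, with protein by Bradford. Non-saturable uptake was taken with 10 mM Gly-Sar.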

By Ki is commonly meant the dissociation constant of the complex between target and ligand, obtained from inhibition or displacement. On to `CC1(C)S[C@@H]2[C@H](N)C(=O)N2[C@H]1C(=O)O`, for which the inhibitory constant (Ki) in assay [1] was greater than 30 mM; in assay [2] it was 19 mM.

As for `CC(=O)OCC1=C(C(=O)O)N2C(=O)[C@@H](N)[C@H]2SC1`, the Ki was greater than 10 mM in assay [1] and 4.9 mM in assay [2].

As for `CO/N=C(\C(=O)N[C@@H]1C(=O)N2C(C(=O)[O-])=C(C[N+]3(C)CCCC3)CS[C@H]12)c1csc(N)n1`, the results for the Ki in assay [1] and in assay [2] were greater than 30 mM and 11.4 mM, respectively.

As for `CC1(C)S[C@@H]2[C@H](NC(=O)[C@H](N)c3ccc(O)cc3)C(=O)N2[C@H]1C(=O)O` [AMOXICILLIN], the inhibition constant (Ki) is greater than 10 mM in assay [1] and 0.43 mM in assay [2].

In assay [1], `N[C@@H](C(=O)N[C@@H]1C(=O)N2C(C(=O)O)=C(Cl)CS[C@H]12)c1ccccc1` [CEFACLOR ANHYDROUS] registered a Ki greater than 10 mM.

For the compound `CC1=C(C(=O)O)N2C(=O)[C@@H](NC(=O)[C@H](N)c3ccc(O)cc3)[C@H]2SC1` [CEFADROXIL], the affinity in assay [1], expressed as Ki, was 7.2 mM.

Regarding `Cn1nnnc1SCC1=C(C(=O)O)N2C(=O)[C@@H](NC(=O)[C@H](O)c3ccccc3)[C@H]2SC1` [CEFAMANDOLE], the inhibition constant Ki came out at 8.1 mM in assay [1] and 2.8 mM in assay [2].

In the case of `C=CC1=C(C(=O)O)N2C(=O)[C@@H](NC(=O)/C(=N\OCC(=O)O)c3csc(N)n3)[C@H]2SC1` [CEFIXIME], the Ki in assay [1] was 12 mM; in assay [2] it was 2.6 mM.

Consider `CO[C@@]1(NC(=O)CSCC#N)C(=O)N2C(C(=O)O)=C(CSc3nnnn3C)CS[C@@H]21` [CEFMETAZOLE], for which the inhibition constant Ki in assay [1] turned out to be 28 mM; in assay [2] it was 4.3 mM.

On to `CO/N=C(\C(=O)N[C@@H]1C(=O)N2C(C(=O)O)=C(CSc3nc(C)c(CC(=O)O)s3)CS[C@H]12)c1csc(N)n1` [CEFODIZIME], for which the Ki was determined as 22 mM in assay [1] and 9 mM in assay [2].

Take `CO/N=C(\C(=O)N[C@@H]1C(=O)N2C(C(=O)O)=C(COC(C)=O)CS[C@H]12)c1csc(N)n1` [CEFOTAXIME]: the Ki in assay [1] was greater than 30 mM; in assay [2], 20 mM.

For `CO/N=C(\C(=O)N[C@@H]1C(=O)N2C(C(=O)[O-])=C(C[n+]3cccc4c3CCC4)CS[C@H]12)c1csc(N)n1` [CEFPIROME], the figures for the inhibition constant (Ki) in assay [1] and in assay [2] were greater than 30 mM and 9.5 mM, respectively.

In the case of `NC(=O)c1cc[n+](CC2=C(C(=O)O)N3C(=O)[C@@H](NC(=O)[C@@H](c4ccccc4)S(=O)(=O)[O-])[C@H]3SC2)cc1` [CEFSULODIN], the inhibition constant Ki in assay [1] and in assay [2] was greater than 30 mM each time.

Regarding `CC(C)(O/N=C(\C(=O)N[C@@H]1C(=O)N2C(C(=O)[O-])=C(C[n+]3ccccc3)CS[C@H]12)c1csc(N)n1)C(=O)O` [CEFTAZIDIME], the Ki in assay [1] and in assay [2] was greater than 10 mM throughout.

In the case of `Nc1nc(/C(=C/CC(=O)O)C(=O)N[C@@H]2C(=O)N3C(C(=O)O)=CCS[C@H]23)cs1` [CEFTIBUTEN], the inhibition constant (Ki) in assay [1] was 0.34 mM; in assay [2] it was 0.28 mM.

On to `CO/N=C(\C(=O)N[C@@H]1C(=O)N2C(C(=O)O)=C(CSc3nc(=O)c(=O)[nH]n3C)CS[C@H]12)c1csc(N)n1` [CEFTRIAXONE], for which the Ki in assay [1] was greater than 30 mM; in assay [2] it was greater than 20 mM.

For `CO/N=C(\C(=O)N[C@@H]1C(=O)N2C(C(=O)O)=C(COC(N)=O)CS[C@H]12)c1ccco1` [CEFUROXIME], the inhibition constant Ki was > 5 mM and 26 mM in assay [1]; > 0.003 mM and 12.6 mM in assay [2].

For `CC1=C(C(=O)O)N2C(=O)[C@@H](NC(=O)[C@H](N)c3ccccc3)[C@H]2SC1` [CEPHALEXIN ANHYDROUS], the inhibitory constant (Ki) in assay [2] stood at 0.075 mM.

Consider `O=C(Cc1cccs1)N[C@@H]1C(=O)N2C(C(=O)[O-])=C(C[n+]3ccccc3)CS[C@H]12` [CEPHALORIDINE], for which the Ki is greater than 30 mM in assay [1] and 8.5 mM in assay [2].

As to `CC(=O)OCC1=C(C(=O)O)N2C(=O)[C@@H](NC(=O)Cc3cccs3)[C@H]2SC1` [CEPHALOTHIN], the inhibition constant (Ki) in assay [1] was greater than 10 mM; in assay [2] it was 8.3 mM.

With `CC(=O)OCC1=C(C(=O)O)N2C(=O)[C@@H](NC(=O)CSc3ccncc3)[C@H]2SC1` [CEPHAPIRIN], the Ki in assay [1] and in assay [2] was greater than 10 mM in each case.

Consider `CC1=C(C(=O)O)N2C(=O)[C@@H](NC(=O)[C@H](N)C3=CCC=CC3)[C@H]2SC1` [CEPHRADINE], for which the Ki in assay [1] worked out at 9.8 mM; in assay [2] it was 0.065 mM.

As for `Cc1onc(-c2ccccc2Cl)c1C(=O)N[C@@H]1C(=O)N2[C@@H]1SC(C)(C)[C@@H]2C(=O)O` [CLOXACILLIN], the results for the Ki in assay [1] and in assay [2] were 3 mM and 0.95 mM, respectively.

Turning to `CC1(C)S[C@@H]2[C@H](NC(=O)C3(N)CCCCC3)C(=O)N2[C@H]1C(=O)O` [CYCLACILLIN], the values for the Ki in assay [1] and in assay [2] were 0.5 mM and 0.044 mM, respectively.

In the case of `Cc1onc(-c2c(Cl)cccc2Cl)c1C(=O)N[C@@H]1C(=O)N2[C@@H]1SC(C)(C)[C@@H]2C(=O)O` [DICLOXACILLIN], the Ki in assay [1] is 7.2 mM; in assay [2], 0.42 mM.

Consider `C=N[C@@H](C(=O)N[C@@H]1C(=O)N2[C@@H]1SC(C)(C)[C@@H]2C(=O)O)c1ccccc1` [METAMPICILLIN], for which the inhibitory constant (Ki) was determined as 12.7 mM in assay [1] and 0.73 mM in assay [2].

As for `CO[C@@]1(NC(=O)C(C(=O)O)c2ccc(O)cc2)C(=O)N2C(C(=O)O)=C(CSc3nnnn3C)CO[C@@H]21` (some centres undefined) [MOXALACTAM], the results for the inhibition constant (Ki) in assay [1] and in assay [2] were 12.3 mM and 0.087 mM, respectively.

For the compound `Cc1onc(-c2ccccc2)c1C(=O)N[C@@H]1C(=O)N2[C@@H]1SC(C)(C)[C@@H]2C(=O)O` [OXACILLIN], the figures for the inhibition constant Ki in assay [1] and in assay [2] were 12 mM and 3.3 mM, respectively.

Compound `CC1(C)S[C@@H]2[C@H](NC(=O)Cc3ccccc3)C(=O)N2[C@H]1C(=O)O` [PENICILLIN G] showed a Ki in assay [1] greater than 30 mM.
